Measurements: ChEMBL document CHEMBL1135891, “Development of long-acting dopamine transporter ligands as potential cocaine-abuse therapeutic agents: chiral hydroxyl-containing derivatives of 1-[2-[bis(4-fluorophenyl)methoxy]ethyl]-4-(3-phenylpropyl)piperazine and 1-[2-(diphenylmethoxy)ethyl]-4-(3-phenylpropyl)piperazine” (J Med Chem, 2002)
pKi: −log10 of the molar value.

Assays:
[1] = molecular target: Sodium-dependent dopamine transporter (Rattus norvegicus, UniProt P23977); experiment: Binding affinity for dopamine transporter
Sequence of Sodium-dependent dopamine transporter (P23977 whole entry): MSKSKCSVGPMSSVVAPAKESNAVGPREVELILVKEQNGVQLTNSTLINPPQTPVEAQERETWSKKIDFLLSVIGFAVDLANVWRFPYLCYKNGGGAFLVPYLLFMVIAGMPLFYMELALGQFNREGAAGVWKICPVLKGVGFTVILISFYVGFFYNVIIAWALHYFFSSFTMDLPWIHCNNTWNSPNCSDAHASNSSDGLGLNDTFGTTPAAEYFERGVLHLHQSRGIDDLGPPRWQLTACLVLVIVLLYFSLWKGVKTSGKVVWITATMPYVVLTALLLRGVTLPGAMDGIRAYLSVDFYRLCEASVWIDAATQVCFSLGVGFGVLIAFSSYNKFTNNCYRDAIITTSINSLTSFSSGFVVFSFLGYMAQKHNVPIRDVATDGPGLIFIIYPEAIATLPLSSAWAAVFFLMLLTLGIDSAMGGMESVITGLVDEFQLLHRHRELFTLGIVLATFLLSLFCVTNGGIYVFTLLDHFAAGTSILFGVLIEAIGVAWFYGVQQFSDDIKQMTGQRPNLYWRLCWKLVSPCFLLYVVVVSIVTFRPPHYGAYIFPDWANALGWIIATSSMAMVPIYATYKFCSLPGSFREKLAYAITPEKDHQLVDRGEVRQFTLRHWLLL
Outline: (§1)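 [125I]RTI-55 competition binding. Drugs and blockers in 55.2 mM sodium phosphate buffer pH 7.4 with 1 mg/mL BSA. Radioligand in the same buffer with chymostatin, leupeptin, EDTA and EGTA. Triplicate incubation for 18–24 h at 4 °C to equilibrium. Filtered over GF/B filters presoaked in 2% polyethylenimine, washed with ice-cold Tris-HCl/NaCl pH 7.4. Ki derived.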

[2] = molecular target: Sodium-dependent serotonin transporter (Rattus norvegicus, UniProt P31652); experiment: Binding affinity for serotonin transporter; outline: as §1
Sequence of Sodium-dependent serotonin transporter (P31652 whole entry): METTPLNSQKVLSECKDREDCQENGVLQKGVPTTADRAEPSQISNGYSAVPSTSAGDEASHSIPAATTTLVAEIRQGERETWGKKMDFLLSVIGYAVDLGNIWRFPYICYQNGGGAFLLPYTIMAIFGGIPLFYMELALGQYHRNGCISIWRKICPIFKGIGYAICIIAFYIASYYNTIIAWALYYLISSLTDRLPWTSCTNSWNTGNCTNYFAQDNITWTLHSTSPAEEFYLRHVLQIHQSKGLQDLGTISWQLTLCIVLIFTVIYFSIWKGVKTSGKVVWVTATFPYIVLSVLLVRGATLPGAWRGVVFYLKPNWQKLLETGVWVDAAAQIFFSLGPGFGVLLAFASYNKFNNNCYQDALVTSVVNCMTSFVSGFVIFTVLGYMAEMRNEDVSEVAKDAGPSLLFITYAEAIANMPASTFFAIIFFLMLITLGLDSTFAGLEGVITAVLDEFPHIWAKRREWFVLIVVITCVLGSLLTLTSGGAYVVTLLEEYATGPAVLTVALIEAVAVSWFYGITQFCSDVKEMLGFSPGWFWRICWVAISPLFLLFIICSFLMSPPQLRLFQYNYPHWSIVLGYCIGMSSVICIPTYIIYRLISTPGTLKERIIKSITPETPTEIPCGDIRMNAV

[3] = molecular target: Monoamine transporters; serotonin & dopamine (Rattus norvegicus) (UniProt P31652+P23977); experiment: Selectivity ratio for serotonin transporter to dopamine transporter; type: protein assay
Sequence of Monoamine transporters; serotonin & dopamine (Rattus norvegicus) (P23977 whole entry, looked up): as the sequence (P23977 whole entry) above
Sequence of Monoamine transporters; serotonin & dopamine (Rattus norvegicus) (P31652 whole entry, looked up): as the sequence (P31652 whole entry) above

[4] = tested on: Rattus norvegicus; experiment: Dopamine (DA) reuptake inhibition properties of in vivo extracellular dopamine (ECDA) levels in rat nucleus accumbens microdialysis assay, at […]; type: functional
Outline: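 Male Sprague–Dawley rats (300–450 g), conscious and freely moving, with jugular catheters and nucleus accumbens probes (2 mm exchange surface). Single iv doses (as salt) of drug or saline vehicle given after three baseline samples. Dialysate taken every 20 min for 2 h, DA by microbore HPLC-EC. Values are pg/5 µL, mean ± SEM, n = 4–5 rats/group. Repeated-measures ANOVA.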

## O[C@@H](Cc1ccccc1)CN1CCN(CCOC(c2ccccc2)c2ccccc2)CC1
[1]
  pKi: 8.64
[2]
  pKi: 5.67
[3]
  Ratio: 939

## O[C@H](CN1CCN(CCOC(c2ccc(F)cc2)c2ccc(F)cc2)CC1)c1ccccc1
[1]
  pKi: 7.96
[2]
  pKi: 7.11
[3]
  Ratio: 7

## O[C@@H](CN1CCN(CCOC(c2ccc(F)cc2)c2ccc(F)cc2)CC1)c1ccccc1
[1]
  pKi: 7.59
[2]
  pKi: 7.89
[3]
  Ratio: 0.5

## O[C@@H](Cc1ccccc1)CN1CCN(CCOC(c2ccc(F)cc2)c2ccc(F)cc2)CC1
[1]
  pKi: 9.12
[4]
  DA level: 1.73 pg 5ul-1
[2]
  pKi: 6.64
[3]
  Ratio: 307

## OC(Cc1ccccc1)CN1CCN(CCOC(c2ccc(F)cc2)c2ccc(F)cc2)CC1 (racemic)
[1]
  pKi: 8.64
[2]
  pKi: 6.92
[3]
  Ratio: 52

## OCC(c1ccccc1)N1CCN(CCOC(c2ccc(F)cc2)c2ccc(F)cc2)CC1 (racemic)
[1]
  pKi: 7.32
[2]
  pKi: 5.60
[3]
  Ratio: 52

## O[C@@H](CN1CCN(CCOC(c2ccccc2)c2ccccc2)CC1)c1ccccc1
[1]
  pKi: 6.77
[2]
  pKi: 6.48
[3]
  Ratio: 2

## O[C@H](Cc1ccccc1)CN1CCN(CCOC(c2ccc(F)cc2)c2ccc(F)cc2)CC1
[1]
  pKi: 7.92
[4]
  DA level: 1.73 pg 5ul-1
[2]
  pKi: 6.80
[3]
  Ratio: 13

## O[C@H](CN1CCN(CCOC(c2ccccc2)c2ccccc2)CC1)c1ccccc1
[1]
  pKi: 7.52
[2]
  pKi: 5.85
[3]
  Ratio: 47

## O[C@H](Cc1ccccc1)CN1CCN(CCOC(c2ccccc2)c2ccccc2)CC1
[1]
  pKi: 7.60
[2]
  pKi: 5.74
[3]
  Ratio: 72

## OCC(c1ccccc1)N1CCN(CCOC(c2ccccc2)c2ccccc2)CC1 (racemic)
[1]
  pKi: 6.92
[2]
  pKi: 5.42
[3]
  Ratio: 32

## Fc1ccc(C(OCCN2CCN(CCc3ccccc3)CC2)c2ccc(F)cc2)cc1
[1]
  pKi: 8.10
[2]
  pKi: 7.44
[3]
  Ratio: 5
